# Assay results: ChEMBL document CHEMBL1154714, “Design and synthesis of novel P2 substituents in diol-based HIV protease inhibitors” (Eur J Med Chem, 2010)
# Tests used:
# Protease [1] = target: T1, Protease (Human immunodeficiency virus 1, UniProt Q9YQ12); experiment: Inhibition of HIV1 recombinant protease by fluorometric assay
# How it was run: (§1)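 HIV-1 protease was cloned and expressed heterologously in E. coli. K_i values were determined in a fluorometric assay.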
# [2] = test system: Human immunodeficiency virus 1; experiment: Antiviral activity against HIV1 3B bearing wild type protease infected in human MT4 cells assessed as inhibition of virus-induced cytopathic effect after 5 days by XTT assay; format: functional, organism-based; conditions: Human immunodeficiency virus 1, 3B, MT4, 120 h
# How it was run: (§2)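 MT-4 cells (2 ×10⁴ cells/well) got 5-fold serial compound dilutions together with 20–50 TCID of HIV IIIb. The virus was wild type, or an M46I/V82F/I84V mutant isolated after 20 passages of IIIb in MT4 cells under increasing ritonavir. Cell viability was read with XTT after five days. EC₅₀ came from dose–response curves of percent cytoprotection.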
# [3] = test system: Human immunodeficiency virus 1; experiment: Antiviral activity against HIV1 3B bearing protease with M46I, V82F and I84V mutation infected in human MT4 cells assessed as inhibition of virus-induced cytopathic effect after 5 days by XTT assay; format: functional, organism-based; conditions: Human immunodeficiency virus 1, 3B, MT4, 120 h
# How it was run: (§3)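 HIV IIIb resistant variant (M46I, V82F, I84V) obtained after 20 passages in MT4 cells under rising ritonavir. MT4 cells (2×10⁴/well) received 5-fold serial compound dilutions together with 20–50 TCID of wild-type or mutant IIIb. After 5 days, cytopathic effect was read as viability by XTT. EC50 was taken from dose-response curves of percent cytoprotection.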
# [4] = test system: Human immunodeficiency virus 1; experiment: Ratio of EC50 for HIV1 3B bearing protease with M46I, V82F and I84V mutation to EC50 for HIV1 3B bearing wild type protease; format: functional; how it was run: as §3
# [5] = Apparent permeability across human Caco-2 cell membrane; format: ADME, cell-based
# Protease [6] = target: T1, Protease; experiment: Inhibition of HIV1 protease; how it was run: as §1
# [7] = test system: Human immunodeficiency virus 1; experiment: Antiviral activity against HIV1; format: functional, organism-based; how it was run: as §2
# T1 sequence (Q9YQ12 whole entry): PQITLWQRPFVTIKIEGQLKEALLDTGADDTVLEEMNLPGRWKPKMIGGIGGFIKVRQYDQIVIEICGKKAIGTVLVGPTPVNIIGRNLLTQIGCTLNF
Compound,Ki (Protease [1]),EC50 [2],EC50 [3],Ratio EC50 [4],Papp [5],Ki (Protease [6]),EC50 [7]
CC(C)[C@H](NC(=O)[C@H](OCc1ccccc1)[C@H](O)[C@@H](O)[C@@H](OCc1ccccc1)C(=O)N[C@H]1c2ccccc2C[C@H]1O)C(=O)NCC(F)(F)F,1.9 nM,150 nM,920 nM,5,2.9 ×10⁻⁶ cm/s,,
O=C(N[C@H]1c2ccccc2C[C@H]1O)[C@H](OCc1ccccc1)[C@H](O)[C@@H](O)[C@@H](OCc1ccccc1)C(=O)N[C@H]1c2ccccc2C[C@H]1O,,,,,,0.6 nM,100 nM
"CNC(=O)[C@@H](NC(=O)[C@H](OCc1ccccc1)[C@H](O)[C@@H](O)[C@@H](OCc1ccccc1)C(=O)N[C@H]1c2ccccc2C[C@H]1O)C(C)COC (single isomer, unassigned; 4e)",0.7 nM,330 nM,1300 nM,4,,,
CNC(=O)[C@H](NC(=O)[C@H](OCc1ccccc1)[C@H](O)[C@@H](O)[C@@H](OCc1ccccc1)C(=O)N[C@H]1c2ccccc2C[C@H]1O)C1COC1,99 nM,> 10000 nM,> 10000 nM,,,,
CNC(=O)[C@H](CCOC)NC(=O)[C@H](OCc1ccccc1)[C@H](O)[C@@H](O)[C@@H](OCc1ccccc1)C(=O)N[C@H]1c2ccccc2C[C@H]1O,10 nM,1800 nM,6900 nM,3,,,
CNC(=O)[C@@H](NC(=O)[C@H](OCc1ccccc1)[C@H](O)[C@@H](O)[C@@H](OCc1ccccc1)C(=O)N[C@H]1c2ccccc2C[C@H]1O)C1COC1,10 nM,5400 nM,> 10000 nM,> 1.6,,,
CNC(=O)[C@@H](NC(=O)[C@H](OCc1ccccc1)[C@H](O)[C@@H](O)[C@@H](OCc1ccccc1)C(=O)N[C@H]1c2ccccc2C[C@H]1O)C(C)C,0.2 nM,140 nM,1200 nM,9,1.4 ×10⁻⁶ cm/s,0.2 nM,140 nM
"CNC(=O)[C@@H](NC(=O)[C@H](OCc1ccccc1)[C@H](O)[C@@H](O)[C@@H](OCc1ccccc1)C(=O)N[C@H]1c2ccccc2C[C@H]1O)C(C)COC (single isomer, unassigned; 4d)",18 nM,3500 nM,> 10000 nM,> 2,,,
COCCNC(=O)[C@@H](NC(=O)[C@H](OCc1ccccc1)[C@H](O)[C@@H](O)[C@@H](OCc1ccccc1)C(=O)N[C@H]1c2ccccc2C[C@H]1O)C(C)C,2.3 nM,250 nM,1200 nM,5,,,
CC(C)[C@H](NC(=O)[C@H](OCc1ccccc1)[C@H](O)[C@@H](O)[C@@H](OCc1ccccc1)C(=O)N[C@H]1c2ccccc2C[C@H]1O)C(=O)NCCF,1 nM,170 nM,440 nM,3,1.6 ×10⁻⁶ cm/s,,
